Laboratory results as given in ChEMBL document CHEMBL1157474, “[11C]cyclopropyl-FLB 457: a PET radioligand for low densities of dopamine D2 receptors” (Bioorg Med Chem, 2008).
pKi: −log10 of the molar value.

Tests used:
D(2) dopamine receptor = D(2) dopamine receptor (Homo sapiens, UniProt P14416); experiment: Binding affinity to dopamine D2 receptor
[1] = Lipophilicity, log D at pH 7.4 by shake flask method; assay type: physicochemical; details: buffer
Summary of the method: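 Shake-flask logD at pH 7.4: tracer in 1-octanol/phosphate buffer (pH 7.4), shaken 3 min; buffer replaced and repeated. Four octanol portions re-extracted with buffer (vortex 2 min, centrifuge 4 min at 2000 x g); both layers counted; D = octanol cpm/mL over buffer cpm/mL.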

Brain = experiment: Drug uptake in iv dosed cynomolgus monkey brain after 7.5 mins by PET; assay type: ADME, organism-based, Macaca fascicularis; details: in vivo, 0.125 h
Summary of the method: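 Ketamine/xylazine-anaesthetized cynomolgus monkeys given 56.2 ± 0.2 MBq [11C] tracer i.v. bolus over 5 sec into sural vein; 3D PET to 93 min. Whole-brain %ID = whole-brain ROI radioactivity concentration × ROI volume (~65 mL) / injected radioactivity × 100, plotted versus time; brain activity assumed unchanged radioligand.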

[2] = Ratio of drug uptake in cerebellum to putamen in iv dosed cynomolgus monkey after 84 mins by PET; assay type: ADME, organism-based, Macaca fascicularis; details: in vivo, 1.4 h
Summary of the method: (§1)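 Baseline PET in ketamine/xylazine-anaesthetized cynomolgus monkeys after i.v. bolus of 56.2 ± 0.2 MBq tracer, scanned to 93 min. Regional radioactivity expressed as %SUV; region-to-cerebellum ratios taken at 84 min, cerebellum serving as reference region for free plus non-specific binding.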

[3] = Ratio of drug uptake in cerebellum to caudate nucleus in iv dosed cynomolgus monkey after 84 mins by PET; assay type: ADME, organism-based, Macaca fascicularis; details: in vivo, 1.4 h; summary of the method: as §1
[4] = Ratio of drug uptake in cerebellum to pallidum in iv dosed cynomolgus monkey after 84 mins by PET; assay type: ADME, organism-based, Macaca fascicularis; details: in vivo, 1.4 h; summary of the method: as §1
[5] = Ratio of drug uptake in cerebellum to thalamus in iv dosed cynomolgus monkey by PET; assay type: ADME, organism-based, Macaca fascicularis; details: in vivo
[6] = Ratio of drug uptake in cerebellum to frontal cortex in iv dosed cynomolgus monkey by PET; assay type: ADME, organism-based, Macaca fascicularis; details: in vivo
[7] = Ratio of drug uptake in cerebellum to parietal cortex in iv dosed cynomolgus monkey by PET; assay type: ADME, organism-based, Macaca fascicularis; details: in vivo
[8] = Ratio of drug uptake in cerebellum to temporal cortex in iv dosed cynomolgus monkey by PET; assay type: ADME, organism-based, Macaca fascicularis; details: in vivo
[9] = Metabolic stability in cynomolgus monkey plasma after 45 mins; assay type: ADME, cell-free, Macaca fascicularis; details: read-out: Stability
Summary of the method: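 Monkey femoral vein blood drawn at 4, 15, 30, 45 min post-injection; plasma deproteinized with acetonitrile, centrifuged at 2000 x g, supernatant run on reverse-phase C18 radio-HPLC with acetonitrile/0.01 M phosphoric acid gradient, 6 mL/min; parent fraction versus polar metabolites; recovery checked by NaI well counting.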

[10] = Protein binding in cynomolgus monkey plasma at 10 MBq; assay type: ADME, cell-free, Macaca fascicularis; details: read-out: PPB (converted)
Summary of the method: (§2)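 Monkey plasma (baseline or after raclopride pretreatment) mixed with tracer (~10 MBq) for 10 min at room temperature, then ultrafiltered (YM-30 membrane) by centrifugation; filtrate counted versus incubate. Duplicates; corrected for membrane binding using 0.9% NaCl controls.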

[11] = Protein binding in cynomolgus monkey plasma at 10 MBq in presence of raclopride; assay type: ADME, cell-free, Macaca fascicularis; details: read-out: PPB (converted); summary of the method: as §2
[12] = Ratio of drug uptake in occipital cortex to cerebellum in iv dosed cynomolgus monkey by PET; details: in vivo
Macaca fascicularis [13] = experiment: Binding affinity to dopamine D2 receptor in iv dosed cynomolgus monkey brain cerebellum pretreated with raclopride by PET; assay type: organism-based; details: tested as the 11C-labelled form
Macaca fascicularis [14] = experiment: Binding affinity to dopamine D3 receptor in iv dosed cynomolgus monkey brain cerebellum pretreated with raclopride by PET; assay type: organism-based; details: tested as the 11C-labelled form

Chain of D(2) dopamine receptor (P14416 whole entry): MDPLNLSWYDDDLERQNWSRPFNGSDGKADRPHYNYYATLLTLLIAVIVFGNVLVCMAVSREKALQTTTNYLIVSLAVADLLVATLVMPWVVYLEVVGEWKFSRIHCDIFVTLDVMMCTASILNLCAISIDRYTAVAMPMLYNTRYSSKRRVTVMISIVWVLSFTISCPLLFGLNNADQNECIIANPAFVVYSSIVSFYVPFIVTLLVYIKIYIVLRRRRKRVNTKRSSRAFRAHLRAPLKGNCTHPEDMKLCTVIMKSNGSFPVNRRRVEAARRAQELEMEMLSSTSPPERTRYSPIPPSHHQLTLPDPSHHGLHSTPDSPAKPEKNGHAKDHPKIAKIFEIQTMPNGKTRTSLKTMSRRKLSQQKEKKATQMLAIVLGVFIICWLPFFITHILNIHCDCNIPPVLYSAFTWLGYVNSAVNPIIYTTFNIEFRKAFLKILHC

CCN1CCC[C@H]1CNC(=O)c1cc(Br)cc(OC)c1OC
pKi (D(2) dopamine receptor): 11.52

CCN1CCC[C@H]1CNC(=O)c1cc(Br)cc(OC)c1O[11CH3]
logD [1]: 1.33

COc1cc(Br)cc(C(=O)NC[C@@H]2CCCN2CC2CC2)c1O[11CH3]
Drug uptake (Brain): 4.4 %ID
Ratio [2]: 7.61
Ratio [3]: 6.6
Ratio [4]: 5.4
Ratio [5]: 3.7
Ratio [6]: 3.24
Ratio [7]: 2.98
Ratio [8]: 2.59
remaining at 0.75 h [9]: 60%
logD [1]: 1.82
fraction unbound at 10 MBq [10]: 0.68
fraction unbound at 10 MBq [11]: 0.64
Ratio [12]: 2.08

COc1cc(Br)cc(C(=O)NC[C@@H]2CCCN2CC2CC2)c1OC
Activity (Macaca fascicularis [13]): 50%
Activity (Macaca fascicularis [14]): 50%
